Laboratory results reported in ChEMBL document CHEMBL4673245, “Discovery of AZD9833, a Potent and Orally Bioavailable Selective Estrogen Receptor Degrader and Antagonist” (J Med Chem, 2020).

Experiments:
Estrogen receptor [1] = biological target: T1, Estrogen receptor (Homo sapiens, UniProt P03372); assay: Displacement of fluormone ES2 green reagent from human GST-tagged ERalpha LBD (282 to 595 residues) expressed in baculovirus infected insect cells incubated for 1 hrs by TR-FRET Lanthascreen assay
T1 sequence (P03372 whole entry): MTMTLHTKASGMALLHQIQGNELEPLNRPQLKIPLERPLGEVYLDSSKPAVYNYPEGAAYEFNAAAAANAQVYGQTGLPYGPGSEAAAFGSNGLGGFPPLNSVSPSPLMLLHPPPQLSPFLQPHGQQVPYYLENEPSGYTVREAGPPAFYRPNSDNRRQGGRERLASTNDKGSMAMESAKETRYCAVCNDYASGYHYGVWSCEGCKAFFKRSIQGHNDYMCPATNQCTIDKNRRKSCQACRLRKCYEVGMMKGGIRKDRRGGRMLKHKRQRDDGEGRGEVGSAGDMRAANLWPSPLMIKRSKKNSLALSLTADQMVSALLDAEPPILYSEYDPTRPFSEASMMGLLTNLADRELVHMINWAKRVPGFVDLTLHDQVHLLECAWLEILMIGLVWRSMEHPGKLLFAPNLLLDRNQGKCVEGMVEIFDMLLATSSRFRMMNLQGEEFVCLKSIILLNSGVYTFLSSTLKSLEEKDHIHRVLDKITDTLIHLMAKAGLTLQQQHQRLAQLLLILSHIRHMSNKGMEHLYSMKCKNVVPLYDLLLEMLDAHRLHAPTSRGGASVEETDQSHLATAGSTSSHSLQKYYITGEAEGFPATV

[2] = Intrinsic clearance in rat hepatocytes assessed per million cells; assay type: ADME, cell-based, Hepatocyte; settings: read-out: CLH
How it was run: (§1)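 Hepatocyte intrinsic clearance measured from DMSO stock in isolated hepatocytes diluted to 1x10⁶ cells/mL; rate expressed as µl/min/10⁶ cells.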

Estrogen receptor [3] = biological target: T1, Estrogen receptor; assay: Induction of ERalpha degradation in human MCF7 cells assessed as decrease in ER-alpha level incubated for 18 to 24 hrs by Alexa fluor 488/Hoechst staining based immunofluorescence imaging analysis; assay type: cell-based
How it was run: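 ER degradation in MCF-7 cells via cellular degradation assay; n ≥ 2, degradation also expressed as %Dmax relative to fulvestrant.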

[4] = biological target: T2, Estrogen receptor (Homo sapiens) (UniProt P03372); assay: Induction of ERalpha degradation in human MCF7 cells assessed as maximum degradation incubated for 18 to 24 hrs by Alexa fluor 488/Hoechst staining based immunofluorescence imaging analysis relative to fulvestrant; assay type: cell-based; settings: time lower […], time upper […]
T2 sequence (whole entry): T1 sequence (P03372 whole entry)

[5] = Fraction unbound in human plasma by equilibrium dialysis method; assay type: ADME, cell-free
How it was run: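 Fraction unbound measured from DMSO stock by equilibrium dialysis in 10% human plasma.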

[6] = biological target: T2, Estrogen receptor (Homo sapiens); assay: Induction of ERalpha degradation in human MCF7 cells assessed as decrease in ER-alpha level at 0.1 uM by Western blot analysis relative to fulvestrant; assay type: cell-based; set-up: scale not given: the % may be the effect or the level left
[7] = Lipophilicity, log D of the compound in buffer and octanol at pH 7.4 by shake flask method; assay type: physicochemical
How it was run: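 logD at pH 7.4 by shake flask, buffer/octanol volume ratio 100:1.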

[8] = biological target: T2, Estrogen receptor (Homo sapiens); assay: Induction of ERalpha degradation in human CAMA1 cells assessed as decrease in ER-alpha level at 0.1 uM by Western blot analysis relative to fulvestrant; assay type: cell-based; set-up: scale not given: the % may be the effect or the level left; settings: CAMA-1
How it was run: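 Western blot for ERα in MCF-7 and CAMA-1 cells after treatment at 0.1 µM. ER level is expressed as % degradation relative to fulvestrant, from a single experiment (n = 1).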

[9] = Intrinsic clearance in human hepatocytes assessed per million cells; assay type: ADME, cell-based, Hepatocyte; settings: read-out: CLH; how it was run: as §1

Structure (SMILES): CC1(C)Cc2c(ccc3[nH]ncc23)[C@@H](c2ccc(NC3CN(CCCF)C3)cn2)N1CC(F)F
- IC50 (Estrogen receptor [1]): 3.16 nM
- hepatocyte CLint [2]: 270 µL/min/1e6 cells
- IC50 (Estrogen receptor [3]): 0.794 nM
- Emax [4]: 98%
- fraction unbound [5]: 0.22

Structure (SMILES): COc1cc(NC2CN(CCCF)C2)ccc1[C@@H]1c2ccc3[nH]ncc3c2C[C@@H](C)N1CC(F)F
- Activity [6]: 99%
- IC50 (Estrogen receptor [1]): 2 nM
- hepatocyte CLint [2]: 14 µL/min/1e6 cells
- logD [7]: 3.2
- IC50 (Estrogen receptor [3]): 0.1 nM
- Emax [4]: 99%
- fraction unbound [5]: 0.12
- Activity [8]: 100%

Structure (SMILES): COc1cc(NC2CN(CCCF)C2)ccc1[C@@H]1c2ccc3[nH]ncc3c2C[C@@H](C)N1CC(C)(C)F
- Activity [6]: 86%
- IC50 (Estrogen receptor [1]): 6.31 nM
- hepatocyte CLint [2]: 8 µL/min/1e6 cells
- IC50 (Estrogen receptor [3]): 0.2 nM
- Emax [4]: 96%
- fraction unbound [5]: 0.14
- Activity [8]: 89%

Structure (SMILES): C[C@@H]1Cc2c(ccc3[nH]ncc23)[C@@H](c2ccc(N(C)C3CN(CCCF)C3)cn2)N1CC(F)(F)F
- Activity [6]: 85%
- IC50 (Estrogen receptor [1]): 2 nM
- hepatocyte CLint [2]: 20 µL/min/1e6 cells
- IC50 (Estrogen receptor [3]): 0.2 nM
- Emax [4]: 98%
- fraction unbound [5]: 0.15
- Activity [8]: 82%

Structure (SMILES): COc1cc(OCCN2CC(CF)C2)ccc1[C@@H]1c2ccc3[nH]ncc3c2C[C@@H](C)N1CC1(F)CC1
- Activity [6]: 79%
- hepatocyte CLint [2]: 20 µL/min/1e6 cells
- hepatocyte CLint [9]: 7 µL/min/1e6 cells
- IC50 (Estrogen receptor [3]): 0.126 nM
- Emax [4]: 96%
- fraction unbound [5]: 0.21
- Activity [8]: 88%

Structure (SMILES): COc1cc(OC2CN(CCCF)C2)ccc1[C@@H]1c2ccc3[nH]ncc3c2C[C@@H](C)N1CC1(F)CC1
- Activity [6]: 90%
- IC50 (Estrogen receptor [1]): 7.94 nM
- hepatocyte CLint [2]: 16 µL/min/1e6 cells
- Emax [4]: 97%
- fraction unbound [5]: 0.11
- Activity [8]: 90%

Structure (SMILES): COc1cc(OCCN2CC(CF)C2)ccc1[C@@H]1c2ccc3[nH]ncc3c2C[C@@H](C)N1CC(C)C
- Activity [6]: 94%
- IC50 (Estrogen receptor [1]): 7.94 nM
- hepatocyte CLint [2]: 9 µL/min/1e6 cells
- hepatocyte CLint [9]: 3 µL/min/1e6 cells
- Emax [4]: 98%
- fraction unbound [5]: 0.52
- Activity [8]: 74%

Structure (SMILES): C[C@@H]1Cc2c(ccc3[nH]ncc23)[C@@H](c2ccc(NC3CN(CCCF)C3)cn2)N1CC(C)(C)F
- hepatocyte CLint [2]: 26 µL/min/1e6 cells
- Emax [4]: 96%
- fraction unbound [5]: 0.1

Structure (SMILES): C[C@@H]1Cc2c(ccc3[nH]ncc23)[C@@H](c2ccc(NC3CN(CCCF)C3)cn2)N1CC1(F)CC1
- Activity [6]: 90%
- IC50 (Estrogen receptor [1]): 6.31 nM
- hepatocyte CLint [2]: 24 µL/min/1e6 cells
- IC50 (Estrogen receptor [3]): 0.631 nM
- Emax [4]: 96%
- fraction unbound [5]: 0.26
- Activity [8]: 102%

Structure (SMILES): CC1(C)Cc2c(ccc3[nH]ncc23)[C@@H](c2ccc(NC3CN(CCCF)C3)cn2)N1CC(F)(F)F
- hepatocyte CLint [2]: 296 µL/min/1e6 cells
- Emax [4]: 95%
- fraction unbound [5]: 0.14

Structure (SMILES): COc1cc(NC2CN(CCCF)C2)ccc1[C@@H]1c2ccc3[nH]ncc3c2C[C@@H](C)N1CC(C)(F)F
- Activity [6]: 80%
- IC50 (Estrogen receptor [1]): 2.51 nM
- hepatocyte CLint [2]: 15 µL/min/1e6 cells
- IC50 (Estrogen receptor [3]): 0.0398 nM
- Emax [4]: 98%
- fraction unbound [5]: 0.043
- Activity [8]: 101%

Structure (SMILES): C[C@@H]1Cc2c(ccc3[nH]ncc23)[C@@H](c2ccc(O[C@H]3CCN(CCCF)C3)cn2)N1CC(F)(F)F
- IC50 (Estrogen receptor [1]): 2 nM
- hepatocyte CLint [2]: 44 µL/min/1e6 cells
- logD [7]: 3.2
- IC50 (Estrogen receptor [3]): 0.398 nM
- Emax [4]: 98%
- fraction unbound [5]: 0.15

Structure (SMILES): C[C@@H]1Cc2c(ccc3[nH]ncc23)[C@@H](c2ccc(NC3CN(CCCF)C3)cn2)N1CC(C)(F)F
- hepatocyte CLint [2]: 49 µL/min/1e6 cells
- fraction unbound [5]: 0.24

Structure (SMILES): COc1cc(NC2CN(CCCF)C2)ccc1[C@@H]1c2ccc3[nH]ncc3c2C[C@@H](C)N1CC(F)(F)F
- Activity [6]: 95%
- IC50 (Estrogen receptor [1]): 5.01 nM
- hepatocyte CLint [2]: 12 µL/min/1e6 cells
- IC50 (Estrogen receptor [3]): 0.0631 nM
- Emax [4]: 98%
- fraction unbound [5]: 0.06
- Activity [8]: 110%

Structure (SMILES): COc1cc(NC2CN(CCCF)C2)ccc1[C@@H]1c2ccc3[nH]ncc3c2C[C@@H](C)N1CC(F)(F)CO
- IC50 (Estrogen receptor [1]): 5.01 nM
- hepatocyte CLint [2]: 20 µL/min/1e6 cells
- IC50 (Estrogen receptor [3]): 0.2 nM
- Emax [4]: 98%
- fraction unbound [5]: 0.23

Structure (SMILES): COc1cc(OCCNCCCF)ccc1[C@@H]1c2ccc3[nH]ncc3c2C[C@@H](C)N1CC1(F)CC1
- hepatocyte CLint [2]: 9 µL/min/1e6 cells
- logD [7]: 2.4
- Emax [4]: 82%
- fraction unbound [5]: 0.18

Structure (SMILES): C[C@@H]1Cc2c(ccc3[nH]ncc23)[C@@H](c2ccc(N(C)[C@H]3CCN(CCCF)C3)cn2)N1CC(F)(F)F
- IC50 (Estrogen receptor [1]): 39.8 nM
- hepatocyte CLint [2]: 34 µL/min/1e6 cells
- logD [7]: 3.5
- IC50 (Estrogen receptor [3]): 0.794 nM
- Emax [4]: 87%
- fraction unbound [5]: 0.057

Structure (SMILES): C[C@@H]1Cc2c(ccc3[nH]ncc23)[C@@H](c2ccc(OCCN3CC(CF)C3)cn2)N1CC1(F)CC1
- Activity [6]: 75%
- IC50 (Estrogen receptor [1]): 1.26 nM
- hepatocyte CLint [2]: 38 µL/min/1e6 cells
- hepatocyte CLint [9]: 8 µL/min/1e6 cells
- IC50 (Estrogen receptor [3]): 0.398 nM
- Emax [4]: 98%
- fraction unbound [5]: 0.34
- Activity [8]: 87%

Structure (SMILES): C[C@@H]1Cc2c(ccc3[nH]ncc23)[C@@H](c2ccc(NC3(C)CN(CCCF)C3)cn2)N1CC(F)(F)F
- IC50 (Estrogen receptor [1]): 7.94 nM
- hepatocyte CLint [2]: 35 µL/min/1e6 cells
- logD [7]: 3.2
- IC50 (Estrogen receptor [3]): 3.16 nM
- Emax [4]: 82%

Structure (SMILES): COc1cc(OCCN2CC(CF)C2)ccc1[C@@H]1c2ccc3[nH]ncc3c2C[C@@H](C)N1CC1(F)COC1
- Activity [6]: 79%
- IC50 (Estrogen receptor [1]): 3.98 nM
- hepatocyte CLint [2]: 42 µL/min/1e6 cells
- logD [7]: 2.7
- IC50 (Estrogen receptor [3]): 0.251 nM
- Emax [4]: 95%
- fraction unbound [5]: 0.25
- Activity [8]: 75%

Structure (SMILES): C[C@@H]1Cc2c(ccc3[nH]ncc23)[C@@H](c2ccc(NCCNCCCF)cn2)N1CC(F)(F)F
- IC50 (Estrogen receptor [1]): 5.01 nM
- hepatocyte CLint [2]: 22 µL/min/1e6 cells
- logD [7]: 2.7
- IC50 (Estrogen receptor [3]): 0.631 nM
- Emax [4]: 94%
- fraction unbound [5]: 0.16

Structure (SMILES): C[C@@H]1Cc2c(ccc3[nH]ncc23)[C@@H](c2ccc(NC3CN(CCCF)C3)cn2)N1CC(F)(F)CO
- Activity [6]: 104%
- IC50 (Estrogen receptor [1]): 6.31 nM
- hepatocyte CLint [2]: 16 µL/min/1e6 cells
- IC50 (Estrogen receptor [3]): 0.501 nM
- Emax [4]: 99%
- fraction unbound [5]: 0.64
- Activity [8]: 105%

Structure (SMILES): C[C@@H]1Cc2c(ccc3[nH]ncc23)[C@@H](c2ccc(NC3CN(CCCF)C3)cn2)N1CC(F)F
- IC50 (Estrogen receptor [1]): 3.98 nM
- hepatocyte CLint [2]: 22 µL/min/1e6 cells
- logD [7]: 2.4
- IC50 (Estrogen receptor [3]): 0.316 nM
- Emax [4]: 99%
- fraction unbound [5]: 0.4

Structure (SMILES): C[C@@H]1Cc2c(ccc3[nH]ncc23)[C@@H](c2ccc(NCCNCCCF)cn2)N1CC1(F)CC1
- IC50 (Estrogen receptor [1]): 10 nM
- hepatocyte CLint [2]: 22 µL/min/1e6 cells
- logD [7]: 2
- IC50 (Estrogen receptor [3]): 1 nM
- Emax [4]: 93%
